The values below come from ChEMBL document CHEMBL1158731, “Anti-babesial and anti-plasmodial compounds from Phyllanthus niruri” (J Nat Prod, 2005).

≈ marks a conversion by molar mass, not a printed value.

One data set deals with Babesia gibsoni. The data set can be described thus: Antibabesial activity against Babesia gibsoni in dog erythrocytes after 72 hrs. The format is functional, organism-based.
Data set [1] is described as follows: Cytotoxicity against human RBC. The format is cell-based. The note with it: erythrocyte.
The test system of a further data set is Plasmodium falciparum. The data set can be described thus: Antiplasmodial activity against chloroquine-susceptible Plasmodium falciparum FCR3 in human erythrocytes after 24 hrs. The note with it: FCR3, 24 h. The class given is functional, organism-based. A digest of the protocol: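 P. falciparum FCR-3 kept in culture and synchronized with 5% D-sorbitol, then washed in RPMI 1640. Infected RBCs resuspended at 0.25-0.50% parasitemia in RPMI 1640 with 10% human serum, 25 mM Hepes, gentamicin and Na2CO3, then incubated with test solution at 37 °C under 5% CO2. Stopped once controls reached 20% schizonts. Schizonts counted on Giemsa smears; IC50 read from the inhibition-versus-concentration graph.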

Data set [2] in a line: Cytotoxicity against dog RBC. The note with it: erythrocyte. The class given is cell-based, Canis lupus familiaris.

Usually IC50 stands for the point on the concentration scale where inhibition reaches its midpoint. As for `CC[C@H](CC[C@@H](C)[C@H]1CC[C@H]2[C@@H]3CC=C4C[C@@H](O)CC[C@]4(C)[C@H]3CC[C@]12C)C(C)C` [BETA-SITOSTEROL], the IC50 stood at 61.6 µg/mL (≈ 149 µM) in the data set with Babesia gibsoni and 32 µg/mL (≈ 77.2 µM) in the data set with Plasmodium falciparum. Further, the Activity result in data set [1] and in data set [2] was “Non-toxic” throughout.
As for `O=C(O[C@H]1O[C@H](COC(=O)c2cc(O)c(O)c3oc(=O)c4cc(O)c(O)c(O)c4c23)[C@@H](O)[C@H](O)[C@H]1O)c1cc(O)c(O)c(O)c1`, the IC50 in the data set on Babesia gibsoni stood at 4.7 µg/mL (≈ 7.41 µM); in the data set with Plasmodium falciparum, 1.4 µg/mL (≈ 2.21 µM). The Activity result in data set [1] and in data set [2] was “Non-toxic” throughout.
On to `O=C(O)c1cc(O)c(O)c(O)c1` [GALLIC ACID], for which the IC50 worked out at 13.4 µg/mL (≈ 78.8 µM) in the data set with Babesia gibsoni and 14.8 µg/mL (≈ 87 µM) in the data set with Plasmodium falciparum. Also, the Activity entry in data set [1] and in data set [2] was “Non-toxic” each time.
In turn, `CC(=O)NCC(=O)O.N=C(N)c1ccc(/N=N/Nc2ccc(C(=N)N)cc2)cc1` [DIMINAZEN ACETURATE] returned an IC50 in the data set on Babesia gibsoni of 0.6 µg/mL.
Consider `O=c1c(O[C@@H]2O[C@H](CO)[C@@H](O)[C@H](O)[C@H]2O[C@@H]2OC[C@@H](O)[C@H](O)[C@H]2O)c(-c2ccc(O)c(O)c2)oc2cc(O)cc(O)c12`, for which the results for the 50% inhibitory concentration (IC50) in the data set with Babesia gibsoni and with Plasmodium falciparum were 35.2 µg/mL (≈ 59 µM) and 11 µg/mL (≈ 18.4 µM), respectively. Further, the Activity entry in data set [1] and in data set [2] was “Non-toxic” in each case.
For `O=C(O[C@@H]1O[C@H](CO)[C@@H](O)[C@H](O)[C@H]1O)c1cc(O)c(O)c(O)c1`, the values for the IC50 in the data set with Babesia gibsoni and in the data set on Plasmodium falciparum were 7.5 µg/mL (≈ 22.6 µM) and 4.6 µg/mL (≈ 13.8 µM), respectively. For the same compound, the Activity entry in data set [1] and in data set [2] was “Non-toxic” in each case.
